An excerpt weighted towards active compounds, which were near 2.5% of everything screened.
eLon inh: inhibits E. coli Lon protease; P0A9M0; purified E. coli Lon protease, fluorescence polarization; inhibition, % at 7.94 µM; 0.42% of 360,000 active; in the data active = inhibition above about 13%, passing the limit was not always enough
PRMT1 inh: inhibitors of human PRMT1 | Q99873 | recombinant PRMT1, activity-based probe fluorescence polarization | inhibition, % at 2.79 µM | 1.3% of 370,000 active | AID 652257;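 active = inhibition above about 21% made by adding two undisclosed values, limit read from the data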
PAD4 FP inh: blocks human protein arginine deiminase 4; Q9UM07; recombinant PAD4, RCA probe fluorescence polarization; inhibition, % at 6.36 µM; 0.41% of 330,000 active; AID 485272;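 active = percent inhibition above a cutoff equal to the mean of all tested compounds plus 3 SD, cut at about 15% in these data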
TDP2 absorb: TDP2 (human) inhibition, absorbance primary screen | O95551 | recombinant TDP2, T5PNP hydrolysis, p-nitrophenol absorbance 415 nm | inhibition, % at 12.8 µM | 0.34% of 370,000 active | AID 720702;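 active = inhibition above the mean of all tested compounds plus 3 SD, set per campaign, cut at about 25% in these data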
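Incubation: 2 h at 37 °C; Test system: recombinant human TDP2; Quantity: enzyme 120 nM; Read-out basis: percent inhibition; Medium: 50 mM Tris-HCl pH 7.5 with Mg2+, KCl, DTT, BSA; Repeats: single replicate; Compound: 12.8 µM single point, 1% DMSO; Signal: epi absorbance; Reagent: 5 mM T5PNP chromogenic substrate; Benchmarks: no-enzyme high, DMSO-plus-enzyme low.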
GSTO1 inh: counter-screen for RBBP9 inhibitors: inhibitors of human GSTO1 | recombinant GSTO1, activity-based probe fluorescence polarization | inhibition, % at 5.96 µM | 1.1% of 300,000 active | AID 1974;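 active = inhibition above the campaign mean inhibition plus 3 SD, cut at about 35% in these data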
eLon confirm: confirmation of E. coli Lon protease inhibitors. shares compounds with eLon inh. purified E. coli Lon, fluorescence polarization. inhibition, % at 7.94 µM. 31% of 1,400 active. AID 602230; in the data active = inhibition above about 16%
A number is an active result; i = inactive; nt = no result given.

SMILES | eLon inh | PRMT1 inh | PAD4 FP inh | TDP2 absorb | GSTO1 inh | eLon confirm
CN(C(=O)c1cn(C)c2ccccc12)c1ccc(Oc2cccnc2)cc1 | nt | i | nt | i | nt | nt
CC(=NNC(=O)CSc1nnc(-c2ccc(C(C)(C)C)cc2)n1-c1ccccc1)c1cccc2ccccc12 | nt | i | nt | i | nt | nt
O=S(=O)(Nc1ncccn1)c1ccc(Nc2ncnc3ccccc23)cc1 | 19.6 | i | i | i | i | 80.6
O=C(O)c1cc([N+](=O)[O-])cc2ccccc12 | i | i | nt | i | nt | nt
CCOC(=O)c1c(C(C)(C)C)oc2ccc(O)cc12 | 20 | nt | i | nt | i | i
Cc1cc(F)ccc1S(=O)(=O)NCC1CC2CCC1C2 (stereo unspecified) | i | i | i | i | i | nt
Cc1ccc(S(=O)(=O)Nc2ccc3c4c(cccc24)CC3)c(C)c1 | i | i | i | i | i | nt
O=C1c2cccc3cc([N+](=O)[O-])cc(c23)C(=O)N1/N=C/c1ccc(O)cc1O | 17 | i | i | i | i | 20
COC(=O)c1ccsc1NC(=O)CSc1nnnn1-c1ccccc1SC | 20 | i | i | i | i | i
O=C(CCCOC(=O)c1ccc(O)cc1O)c1ccc(Br)cc1 | 20 | i | nt | i | nt | i

Source: PubChem (The Scripps Research Institute Molecular Screening Center)
